Consider 24 compounds from ChEMBL document CHEMBL1140171, “Synthesis and utilization of chiral alpha-methylated alpha-amino acids with a carboxyalkyl side chain in the design of novel Grb2-SH2 peptide inhibitors free of phosphotyrosine” (J Med Chem, 2008).

Assay [1] addresses Growth factor receptor-bound protein 2 (Homo sapiens, UniProt P62993). In words: Binding affinity to recombinant Grb2 SH2 domain by surface plasmon resonance analysis. The method, boiled down: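 Competition SPR: inhibitor mixed with recombinant Grb2 SH2 protein, with equilibrium binding measured to immobilized biotinyl-DDPS-pY-VNVQ (SHC pTyr317 phosphopeptide) on a streptavidin SA chip. Run in pH 7.4 PBS with 0.01% P-20 surfactant. IC50 is the concentration giving half-maximal competition, as the mean of at least two independent experiments with standard deviation.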
A general note: In SPR one partner is held on a chip, and binding of the other changes the refractive index at the surface.

The next assay has as its system MDA-MB-453. In words: Antiproliferative activity against human MDA-MB-453 cells expressing erbB-2 after 4 days by WST-8 assay. Format: functional, cell-based. As to conditions: MDA-MB-453, 96 h. The method, boiled down: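 MDA-MB-453 cells (erbB-2 overexpressing) seeded at (3-4) × 10^3 cells/well with a range of inhibitor concentrations, incubated 4 days. WST-8 added to 10% final, 2-3 h at 37 °C, absorbance read at 450 nm. IC50 is the concentration giving 50% growth inhibition, taken against untreated DMSO-control absorbance.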
(Tetrazolium dyes change colour on reduction, which living cells bring about.)

SMILES strings stand for the structures. Starred links: 1 amine or outer side, 2 acyl side, 3 side chain; linkers in the order of their positions; H or OH if unused. Positions of bridges follow the written chain, without caps; N, C: chain ends. Non-standard residues stand in square brackets, D forms with d. Residues, ends and D or L forms follow the SMILES beside them. *: point of attachment. Cys(CH2CO)(S-oxide,Ss) = O=C([C@H](C[S@+]([O-])CC(=O)[*:3])N[*:1])[*:2]; X1 = O=C(O)CCc1cc(C[C@H](N[*:1])C(=O)[*:2])ccc1O; Tyr(3-NH2) = Nc1cc(C[C@H](N)C(=O)O)ccc1O; X2 = C[C@](CCCC(=O)O)(N[*:1])C(=O)[*:2]; Gla = N[C@@H](CC(C(=O)O)C(=O)O)C(=O)O; Fmoc = O=C(OCC1c2ccccc2-c2ccccc21)*; αMehGlu = C[C@](N)(CCCC(=O)O)C(=O)O; αMeE = C[C@](N)(CCC(=O)O)C(=O)O; Aad = N[C@@H](CCCC(=O)O)C(=O)O; αMeD = C[C@](N)(CC(=O)O)C(=O)O; Ac6c = NC1(C(=O)O)CCCCC1; Ava = NCCCCC(=O)O

Chain of Growth factor receptor-bound protein 2 (P62993 whole entry, the tested form may be a part): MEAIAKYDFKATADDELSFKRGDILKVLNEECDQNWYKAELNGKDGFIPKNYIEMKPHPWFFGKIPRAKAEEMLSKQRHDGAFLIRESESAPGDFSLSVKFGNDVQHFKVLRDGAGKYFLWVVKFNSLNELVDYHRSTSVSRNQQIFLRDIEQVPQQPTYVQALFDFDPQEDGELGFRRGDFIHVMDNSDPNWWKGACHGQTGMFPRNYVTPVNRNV

Take `CC(C)C[C@@H]1NC(=O)[C@H](CCCC(=O)O)NC(=O)C[S@@+]([O-])C[C@@H](C(N)=O)NC(=O)CCCCNC(=O)[C@H](CC(N)=O)NC(=O)[C@](C)(CCC(=O)O)NC(=O)[C@H](Cc2ccc(O)cc2)NC1=O`: the IC50 in assay [1] stood at 18 µM. For the compound `CC(C)C[C@@H]1NC(=O)[C@H](CCCC(=O)O)NC(=O)C[S@@+]([O-])C[C@@H](C(N)=O)NC(=O)CCCCNC(=O)[C@H](CC(N)=O)NC(=O)[C@@](C)(CCC(=O)O)NC(=O)[C@H](Cc2ccc(O)cc2)NC1=O`, the IC50 in assay [1] is 30.5 µM. The same measure, in the same setting: as for `C[C@@](CCC(=O)O)(NC(=O)[C@H](Cc1ccc(O)c(CCC(=O)O)c1)NC(=O)OCC1c2ccccc2-c2ccccc21)C(=O)N[C@@H](CC(N)=O)C(N)=O`, the figure is 168 µM. For `CC(C)C[C@@H]1NC(=O)[C@H](CCCC(=O)O)NC(=O)CSC[C@@H](C(N)=O)NC(=O)CCCCNC(=O)[C@H](CC(N)=O)NC(=O)[C@@](C)(CCC(=O)O)NC(=O)[C@H](Cc2ccc(O)cc2)NC1=O`, in assay [1], the IC50 stood at 60.5 µM.

As to `C[C@@](CCC(=O)O)(NC(=O)[C@@H](N)Cc1ccc(O)c(CCO)c1)C(=O)N[C@@H](CC(N)=O)C(N)=O`, the IC50 in assay [1] came to 290 µM. As for `CC(C)C[C@@H]1NC(=O)[C@H](CCCC(=O)O)NC(=O)CSC[C@@H](C(N)=O)NC(=O)CCCCNC(=O)[C@H](CC(N)=O)NC(=O)[C@](C)(CCC(=O)O)NC(=O)[C@H](Cc2ccc(O)cc2)NC1=O`, the half-inhibitory concentration (IC50) in assay [1] was 70 µM. Still for that read-out and setting: as for `CC(C)C[C@H](NC(=O)[C@H](CCCC(=O)O)NC(=O)OCC1c2ccccc2-c2ccccc21)C(=O)N[C@@H](Cc1ccc(O)c(N)c1)C(=O)NC1(C(=O)N[C@@H](CC(N)=O)C(N)=O)CCCCC1` (Fmoc-[Aad]L[Tyr(3-NH2)][Ac6c]N-NH2), the figure is 5.8 µM. Take `CC(C)C[C@H](NC(=O)[C@H](CCCC(=O)O)NC(=O)OCC1c2ccccc2-c2ccccc21)C(=O)N[C@@H](Cc1ccc(O)c(CCC(=O)O)c1)C(=O)N[C@@](C)(CCC(=O)O)C(=O)N[C@@H](CC(N)=O)C(N)=O` (Fmoc-[Aad]L[X1][αMeE]N-NH2): the IC50 came to 14 µM in the assay with MDA-MB-453 and 5.6 µM in assay [1]. The corresponding values for `CC(C)C[C@H](NC(=O)[C@H](CC(C(=O)O)C(=O)O)NC(=O)OCC1c2ccccc2-c2ccccc21)C(=O)N[C@@H](Cc1ccc(O)c(N)c1)C(=O)NC1(C(=O)N[C@@H](CC(N)=O)C(N)=O)CCCCC1` (Fmoc-[Gla]L[Tyr(3-NH2)][Ac6c]N-NH2) are 52 µM and 2.5 µM. In the case of `CC(C)C[C@H](NC(=O)[C@H](CC(C(=O)O)C(=O)O)NC(=O)OCC1c2ccccc2-c2ccccc21)C(=O)N[C@@H](Cc1ccc(O)c(N)c1)C(=O)N[C@@](C)(CCC(=O)O)C(=O)N[C@@H](CC(N)=O)C(N)=O` (Fmoc-[Gla]L[Tyr(3-NH2)][αMeE]N-NH2), the 50% inhibitory concentration (IC50) in the assay with MDA-MB-453 was determined as 55 µM; in assay [1], 4.4 µM.

Turning to `CC(C)C[C@H](NC(=O)[C@@](C)(CCCC(=O)O)NC(=O)OCC1c2ccccc2-c2ccccc21)C(=O)N[C@@H](Cc1ccc(O)cc1)C(=O)NC1(C(=O)N[C@@H](CC(N)=O)C(N)=O)CCCCC1` (Fmoc-[X2]LY[Ac6c]N-NH2), in assay [1], the IC50 was above 1000 µM. In the case of `CC(C)C[C@H](NC(=O)[C@@](C)(CCCC(=O)O)NC(=O)OCC1c2ccccc2-c2ccccc21)C(=O)N[C@@H](Cc1ccc(O)c(N)c1)C(=O)NC1(C(=O)N[C@@H](CC(N)=O)C(N)=O)CCCCC1` (Fmoc-[X2]L[Tyr(3-NH2)][Ac6c]N-NH2), the IC50 in assay [1] was 700 µM. On to `CC(C)C[C@H](NC(=O)[C@](C)(CCCC(=O)O)NC(=O)OCC1c2ccccc2-c2ccccc21)C(=O)N[C@@H](Cc1ccc(O)cc1)C(=O)NC1(C(=O)N[C@@H](CC(N)=O)C(N)=O)CCCCC1` (Fmoc-[αMehGlu]LY[Ac6c]N-NH2), for which the IC50 in assay [1] worked out at 118 µM.

Regarding `CC(C)C[C@H](NC(=O)[C@](C)(CCCC(=O)O)NC(=O)OCC1c2ccccc2-c2ccccc21)C(=O)N[C@@H](Cc1ccc(O)c(N)c1)C(=O)NC1(C(=O)N[C@@H](CC(N)=O)C(N)=O)CCCCC1` (Fmoc-[αMehGlu]L[Tyr(3-NH2)][Ac6c]N-NH2), the IC50 with MDA-MB-453 came to 29 µM; in assay [1], 3.9 µM. As to `CC(C)C[C@H](NC(=O)[C@@H](N)CC(C(=O)O)C(=O)O)C(=O)N[C@@H](Cc1ccc(O)c(N)c1)C(=O)N[C@@](C)(CCC(=O)O)C(=O)N[C@@H](CC(N)=O)C(N)=O` (H-[Gla]L[Tyr(3-NH2)][αMeE]N-NH2), the IC50 in assay [1] amounted to 19 µM. For the compound `CC(C)C[C@@H]1NC(=O)[C@H](CCCC(=O)O)NC(=O)C[S@@+]([O-])C[C@@H](C(N)=O)NC(=O)CCCCNC(=O)[C@H](CC(N)=O)NC(=O)C2(CCCCC2)NC(=O)[C@H](Cc2ccc(O)cc2)NC1=O` ([Aad]LY[Ac6c]N[Ava][Cys(CH2CO)(S-oxide,Ss)]-NH2; lactam N-7), the IC50 in assay [1] was determined as 77 µM.

Turning to `CC(C)C[C@@H]1NC(=O)[C@H](CCCC(=O)O)NC(=O)C[S@@+]([O-])C[C@@H](C(N)=O)NC(=O)CCCCNC(=O)[C@H](CC(N)=O)NC(=O)[C@](C)(CC(=O)O)NC(=O)[C@H](Cc2ccc(O)cc2)NC1=O` ([Aad]LY[αMeD]N[Ava][Cys(CH2CO)(S-oxide,Ss)]-NH2; lactam N-7), the IC50 in assay [1] worked out at 30.5 µM. `CC(C)C[C@@H]1NC(=O)[C@H](CCCC(=O)O)NC(=O)C[S@@+]([O-])C[C@@H](C(N)=O)NC(=O)CCCCNC(=O)[C@H](CC(N)=O)NC(=O)[C@](C)(CCCC(=O)O)NC(=O)[C@H](Cc2ccc(O)cc2)NC1=O` ([Aad]LY[αMehGlu]N[Ava][Cys(CH2CO)(S-oxide,Ss)]-NH2; lactam N-7): in assay [1], the IC50 came to 17 µM. `CC(C)C[C@@H]1NC(=O)[C@H](CCCC(=O)O)NC(=O)C[S@@+]([O-])C[C@@H](C(N)=O)NC(=O)CCCCNC(=O)[C@H](CC(N)=O)NC(=O)[C@](C)(CCC(=O)O)NC(=O)[C@H](Cc2ccc(O)c(N)c2)NC1=O` ([Aad]L[Tyr(3-NH2)][αMeE]N[Ava][Cys(CH2CO)(S-oxide,Ss)]-NH2; lactam N-7): the IC50 in assay [1] came out at 8.1 µM. Turning to `CC(C)C[C@@H]1NC(=O)[C@H](CC(C(=O)O)C(=O)O)NC(=O)C[S@@+]([O-])C[C@@H](C(N)=O)NC(=O)CCCCNC(=O)[C@H](CC(N)=O)NC(=O)[C@](C)(CCCC(=O)O)NC(=O)[C@H](Cc2ccc(O)c(N)c2)NC1=O` ([Gla]L[Tyr(3-NH2)][αMehGlu]N[Ava][Cys(CH2CO)(S-oxide,Ss)]-NH2; lactam N-7), the results for the IC50 (in the assay with MDA-MB-453; in assay [1]) were 12 µM and 1.15 µM, respectively. For `CC(C)C[C@@H]1NC(=O)[C@H](CCCC(=O)O)NC(=O)CSC[C@@H](C(N)=O)NC(=O)CCCCNC(=O)[C@H](CC(N)=O)NC(=O)[C@](C)(CC(=O)O)NC(=O)[C@H](Cc2ccc(O)cc2)NC1=O` ({CH2CO}-[Aad]LY[αMeD]N[Ava]C-NH2; thioether N-7), in assay [1], the IC50 worked out at 108 µM. `CC(C)C[C@@H]1NC(=O)[C@H](CCCC(=O)O)NC(=O)CSC[C@@H](C(N)=O)NC(=O)CCCCNC(=O)[C@H](CC(N)=O)NC(=O)[C@](C)(CCCC(=O)O)NC(=O)[C@H](Cc2ccc(O)cc2)NC1=O` ({CH2CO}-[Aad]LY[αMehGlu]N[Ava]C-NH2; thioether N-7): the IC50 in assay [1] is 60.7 µM. For the compound `CC(C)C[C@@H]1NC(=O)[C@H](CCCC(=O)O)NC(=O)CSC[C@@H](C(N)=O)NC(=O)CCCCNC(=O)[C@H](CC(N)=O)NC(=O)[C@](C)(CCC(=O)O)NC(=O)[C@H](Cc2ccc(O)c(N)c2)NC1=O` ({CH2CO}-[Aad]L[Tyr(3-NH2)][αMeE]N[Ava]C-NH2; thioether N-7), the IC50 in assay [1] came out at 17 µM. The same measure, in the same setting: then `CC(C)C[C@@H]1NC(=O)[C@H](CC(C(=O)O)C(=O)O)NC(=O)CSC[C@@H](C(N)=O)NC(=O)CCCCNC(=O)[C@H](CC(N)=O)NC(=O)[C@](C)(CCCC(=O)O)NC(=O)[C@H](Cc2ccc(O)c(N)c2)NC1=O` ({CH2CO}-[Gla]L[Tyr(3-NH2)][αMehGlu]N[Ava]C-NH2; thioether N-7), with 9.5 µM.

For orientation: IC50 means the point on the concentration scale where inhibition reaches its midpoint.
